The record followed here is ChEMBL document CHEMBL4732131, “Design, synthesis and evaluation of novel thienopyrimidine-based agents bearing diaryl urea functionality as potential inhibitors of angiogenesis” (Eur J Med Chem, 2021).

Activity calls are given as the source filed them. The calls are words filed in the database; no cut-off is given here. Where only a bound is given, the exact number is not on record here.

Assay [1] has as its system PC-3. As to the kind of experiment: Antiproliferative activity against human PC-3 cells incubated for 48 hrs by MTT assay. It counts as functional, cell-based. Conditions: PC-3, 48 h. The essentials:
(§1)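 8000 cells per well in complete medium, settled overnight at 37 °C under 5% CO2. Compounds were added from DMSO over a range of concentrations and incubated 48 h at 37 °C. MTT (5% solution) was added for 4 h and absorbance read at 570 nm. IC50 was taken from survival-versus-concentration curves. Negative control was 0.1% DMSO.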

For the next assay, the system named is HepG2. As to the kind of experiment: Antiproliferative activity against human HepG2 cells incubated for 48 hrs by MTT assay. Type of assay: functional, cell-based. Conditions: HepG2, 48 h. The method in brief:
as §1
On the technique in general: Formazan colour is commonly taken as a measure of viable cells.

For another assay, the system named is T47D. In words: Antiproliferative activity against human T47D cells incubated for 48 hrs by MTT assay. It counts as functional, cell-based. The essentials: as §1
In assay [2] the test system is HUVEC. As to the kind of experiment: Antiproliferative activity against HUVEC incubated for 48 hrs by MTT assay. It counts as functional, cell-based. The note with it: Homo sapiens. The essentials:
as §1

Assay [3] relates to Chorioallantoic membrane. As to the kind of experiment: Vascular disruptive effect in chicken fertilized egg chorioallantoic membrane assessed as decrease in number of capillary blood vessels by CAM assay relative to control. It counts as functional, tissue-based. Further details: concentration or dose not given beside the values. Conditions: Gallus gallus, dose or concentration not given here.

The test system of assay [4] is Chorioallantoic membrane. As to the kind of experiment: Vascular disruptive effect in chicken fertilized egg chorioallantoic membrane assessed as reduced length of blood vessels by CAM assay. It counts as functional, tissue-based. The note with it: Gallus gallus.
Assay [5] concerns PC-3. As to the kind of experiment: Induction of apoptosis in human PC-3 cells assessed as viable cells at IC50 measured after 48 hrs by Annexin V-FITC/propidium iodide staining based flow cytometry (reference value: 81.4%). It counts as functional. Background: A flow cytometer gives signals particle by particle.
In assay [6] the test system is PC-3. In words: Induction of apoptosis in human PC-3 cells assessed as early apoptotic cells at IC50 measured after 48 hrs by Annexin V-FITC/propidium iodide staining based flow cytometry (reference value: 4.7%). Type of assay: functional.
The subject of assay [7] is PC-3. As to the kind of experiment: Induction of apoptosis in human PC-3 cells assessed as late apoptotic cells at IC50 measured after 48 hrs by Annexin V-FITC/propidium iodide staining based flow cytometry (reference value: 5.16%). Type of assay: functional.
Assay [8] concerns PC-3. As to the kind of experiment: Induction of apoptosis in human PC-3 cells assessed as necrotic cells at IC50 measured after 48 hrs by Annexin V-FITC/propidium iodide staining based flow cytometry (reference value: 7.74%). Type of assay: functional.
The subject of assay [9] is PC-3. As to the kind of experiment: Induction of cell cycle arrest in human PC3 cells assessed as accumulation at G1 phase at IC50 after 48 hrs by flow cytometry (reference value: 44.11%). It counts as functional.
Assay [10] relates to PC-3. As to the kind of experiment: Induction of cell cycle arrest in human PC-3 cells assessed as number of cells at S phase at IC50 after 48 hrs by flow cytometry (reference value: 44.12%). Type of assay: functional.
In assay [11] the test system is PC-3. As to the kind of experiment: Induction of cell cycle arrest in human PC-3 cells assessed as number of cells at SubG1 phase at IC50 after 48 hrs by flow cytometry. Type of assay: functional.
Assay [12] is described as follows: Cytotoxicity against human Hu02 cells incubated for 48 hrs by MTT assay. Type of assay: cell-based. Conditions: Hu02, 48 h. The method in brief:
as §1

Assay [13] relates to HUVEC. In words: Induction of apoptosis in HUVEC assessed as viable cells at IC50 measured after 48 hrs by Annexin V-FITC/propidium iodide staining based flow cytometry (reference value: 87.4%). Type of assay: functional, Homo sapiens.
Assay [14] concerns HUVEC. In words: Induction of apoptosis in HUVEC assessed as early apoptotic cells at IC50 measured after 48 hrs by Annexin V-FITC/propidium iodide staining based flow cytometry (reference value: 4.51%). Type of assay: functional, Homo sapiens.
Assay [15] has as its system HUVEC. In words: Induction of apoptosis in HUVEC assessed as late apoptotic cells at IC50 measured after 48 hrs by Annexin V-FITC/propidium iodide staining based flow cytometry (reference value: 7.23%). Type of assay: functional, Homo sapiens.
Assay [16] has as its system HUVEC. In words: Induction of apoptosis in HUVEC assessed as necrotic cells at IC50 measured after 48 hrs by Annexin V-FITC/propidium iodide staining based flow cytometry (reference value: 0.891%). Type of assay: functional, Homo sapiens.
For assay [17], the system named is PC-3. In words: Induction of cell cycle arrest in human PC-3 cells assessed as number of cells at G2 phase at IC50 after 48 hrs by flow cytometry (reference value: 15.97%). Type of assay: functional.
The subject of assay [18] is HUVEC. As to the kind of experiment: Induction of cell cycle arrest in HUVEC assessed as number of cells at G1 phase at IC50 after 48 hrs by flow cytometry (reference value: 40.93%). It counts as functional, Homo sapiens. The essentials:
(§2)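 Cells were PI-stained and analysed by flow cytometry, with the phase fractions (subG1, G1, S, G2/M) taken from DNA content.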

Assay [19] concerns HUVEC. As to the kind of experiment: Induction of cell cycle arrest in HUVEC assessed as number of cells at S phase at IC50 after 48 hrs by flow cytometry (reference value: 41.49%). It counts as functional, Homo sapiens. The essentials:
as §2

Assay [20] deals with HUVEC. As to the kind of experiment: Induction of cell cycle arrest in HUVEC assessed as number of cells at G2 phase at IC50 after 48 hrs by flow cytometry (reference value: 6.25%). It counts as functional, Homo sapiens. The method in brief: as §2
The test system of assay [21] is PC-3. As to the kind of experiment: Down-regulation of VEGFR2 phosphorylation in human PC-3 cells by Western blot analysis. Conditions: time 24-72 hrs, TDE = time-dependent effect. Type of assay: functional, cell-based. (Immunoblotting shows a protein as a band on a membrane.)
Assay [22] relates to PC-3. In words: Down-regulation of VEGFR2 phosphorylation in human PC-3 cells at 48 hrs by Western blot analysis. The note with it: dose 2.4-5.4 µM. Type of assay: functional, cell-based. The method in brief: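 PC3 cells treated for 48 h at 2.4, 3.6 and 5.4 µM. Lysates run on 12% SDS-PAGE and transferred to nitrocellulose. Membranes probed overnight at 4 °C (12 h) for VEGFR-2 and p-VEGFR-2, with beta-actin as loading control. Detection by ECL.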

As a reminder, the IC50 is the midpoint of a concentration-inhibition curve. Usually inhibition stands for the drop in the measured response relative to a control, in per cent. Regarding `O=C(Nc1ccc(Cl)cc1)Nc1nnc(Sc2ncnc3scc(-c4ccncc4)c23)s1`, the IC50 in the assay with PC-3 [1] amounted to 7.7 µM; in the assay with HepG2, 28.9 µM; with T47D, 23.3 µM; in the assay on HUVEC [2] it was 11.6 µM. Besides, the inhibition in the assay with Chorioallantoic membrane [3] worked out at 21%. Also, the inhibition result in the assay with Chorioallantoic membrane [4] was “inactive”.
As to `O=C(Nc1cccc(F)c1)Nc1nnc(Sc2ncnc3scc(-c4ccncc4)c23)s1`, the IC50 in the assay with PC-3 [1] was found to be 6.6 µM; in the assay with HepG2, 64.1 µM; in the assay on T47D, 16.7 µM; in the assay on HUVEC [2], 13.7 µM. Moreover, the inhibition with Chorioallantoic membrane [3] came out at 35%. Besides, in the assay on Chorioallantoic membrane [4], the inhibition result is “inactive”.
Consider `O=C(Nc1ccc(F)cc1)Nc1nnc(Sc2ncnc3scc(-c4ccncc4)c23)s1`, for which the IC50 came out at 0.97 µM in the assay with PC-3 [1], 31.7 µM in the assay with HepG2, 18.9 µM with T47D and 28.3 µM in the assay on HUVEC [2]. Besides, the Activity in the assay on PC-3 [5] stood at 43.3%; with PC-3 [6], 1.47%; with PC-3 [7] it was 23%; with PC-3 [8], 32.2%; in the assay with PC-3 [9], 55.92%; in the assay on PC-3 [10], 29.76%. For the same molecule, in the assay with PC-3 [11], the Activity is recorded as 9.73%. Also, the inhibition in the assay with Chorioallantoic membrane [3] came out at 27%. In the assay with Chorioallantoic membrane [4], the inhibition entry was “inactive”.
Consider `O=C(Nc1ccccc1)Nc1nnc(Sc2ncnc3scc(-c4ccncc4)c23)s1`, for which the IC50 in the assay on PC-3 [1] stood at 5.7 µM; in the assay with HepG2, 19.4 µM; with T47D it was 23.3 µM; in the assay with HUVEC [2] it was 19.3 µM.
Turning to `Cc1cccc(NC(=O)Nc2nnc(Sc3ncnc4scc(-c5ccncc5)c34)s2)c1`, the 50% inhibitory concentration (IC50) was found to be 5.2 µM in the assay on PC-3 [1], 20.7 µM in the assay on HepG2, 27.2 µM in the assay with T47D and 12.2 µM with HUVEC [2]. Further, the inhibition in the assay on Chorioallantoic membrane [3] stood at 29%. For the same molecule, in the assay on Chorioallantoic membrane [4], the inhibition entry was “inactive”.
Regarding `O=C(Nc1ccc(Cl)c(C(F)(F)F)c1)Nc1nnc(Sc2ncnc3scc(-c4ccncc4)c23)s1`, the IC50 was determined as 12.1 µM in the assay with PC-3 [1], 45.3 µM in the assay on HepG2, 28 µM with T47D and 18.4 µM in the assay on HUVEC [2].
Consider `Cc1ccc(NC(=O)Nc2nnc(Sc3ncnc4scc(-c5ccncc5)c34)s2)cc1Cl`, for which the IC50 was 4.7 µM with PC-3 [1], 16 µM in the assay on HepG2, 34.8 µM in the assay on T47D and 23.2 µM in the assay on HUVEC [2].
Regarding `O=C(Nc1cccc(C(F)(F)F)c1)Nc1nnc(Sc2ncnc3scc(-c4ccncc4)c23)s1`, the 50% inhibitory concentration (IC50) was 11.5 µM in the assay on PC-3 [1], 15.3 µM in the assay on HepG2, 45.1 µM with T47D and 22.4 µM in the assay with HUVEC [2].
On to `O=C(Nc1ccc(Cl)c(Cl)c1)Nc1nnc(Sc2ncnc3scc(-c4ccncc4)c23)s1`, for which the IC50 in the assay with PC-3 [1] was 3.6 µM; with HepG2, 61.9 µM; in the assay with T47D, 14.6 µM; in the assay with HUVEC [2] it was 7.8 µM; in assay [12], 34.3 µM. Further, the Activity with PC-3 [5] amounted to 43.2%; with PC-3 [6] it was 7.17%; in the assay with PC-3 [7], 37%; in the assay on PC-3 [8] it was 12.6%; in the assay with HUVEC [13], 55.2%; in the assay on HUVEC [14] it was 4.65%. Further, the Activity was found to be 17% with HUVEC [15]; 21% in the assay with HUVEC [16]; 45.2% in the assay with PC-3 [9]; 40.58% with PC-3 [10]; 12.85% with PC-3 [17]; 4.38% in the assay on PC-3 [11]. The Activity is 48.3% in the assay with HUVEC [18], 49.8% in the assay on HUVEC [19] and 5.53% in the assay on HUVEC [20]. For the same molecule, the inhibition in the assay on Chorioallantoic membrane [3] was 65%; in the assay on Chorioallantoic membrane [4] (dose or concentration not given here) it was 46%; with PC-3 [21], “Tde”; in the assay on PC-3 [22] it was “Dose-dependent effect”.
On to `CNC(=O)c1cc(Oc2ccc(NC(=O)Nc3ccc(Cl)c(C(F)(F)F)c3)cc2)ccn1` [SORAFENIB], for which the IC50 was 15.5 µM in the assay on PC-3 [1]; 29.6 µM in the assay with HepG2; 6.4 µM with T47D; 2.8 µM with HUVEC [2]; 40 µM in assay [12]. For the same molecule, the Activity with PC-3 [5] is 57.9%; in the assay on PC-3 [6], 1.92%; with PC-3 [8], 23.6%; with HUVEC [13], 59.9%; with HUVEC [15] it was 23.8%; with HUVEC [16] it was 16.4%. For the same molecule, the Activity in the assay with PC-3 [9] is given as 66.19%; in the assay on PC-3 [10], 22.32%; with HUVEC [18] it was 58.69%; with HUVEC [19], 27.1%.
As for `O=C(Nc1cccc(Cl)c1)Nc1nnc(Sc2ncnc3scc(-c4ccncc4)c23)s1`, the IC50 in the assay with PC-3 [1] is 8 µM; in the assay on HepG2 it was 22.9 µM; with T47D, 43.9 µM; in the assay with HUVEC [2], 21 µM.
For the molecule `COc1cccc(NC(=O)Nc2nnc(Sc3ncnc4scc(-c5ccncc5)c34)s2)c1`, the IC50 is 6.8 µM in the assay on PC-3 [1], 28.4 µM in the assay with HepG2, 56.9 µM in the assay with T47D and 67.7 µM in the assay with HUVEC [2].
Regarding `COc1ccc(NC(=O)Nc2nnc(Sc3ncnc4scc(-c5ccncc5)c34)s2)cc1`, the IC50 is 9.9 µM in the assay on PC-3 [1], 14.6 µM in the assay with HepG2, more than 100 µM with T47D and 16.9 µM with HUVEC [2].
As to `Cc1ccc(NC(=O)Nc2nnc(Sc3ncnc4scc(-c5ccncc5)c34)s2)cc1`, the IC50 stood at 2.1 µM with PC-3 [1], 52 µM with HepG2, 17.8 µM in the assay with T47D and 19.3 µM with HUVEC [2].
